Measurements as given in ChEMBL document CHEMBL4422642, “Antiproliferative and Antimigratory Effects of a Novel YAP-TEAD Interaction Inhibitor Identified Using in Silico Molecular Docking” (J Med Chem, 2019).
Activity calls are given as the source filed them. No cut-off for these calls is given here.

What was measured:
Rattus norvegicus [1] = organism: Rattus norvegicus; test: Inhibition of TEAD in rat VSMC assessed as reduction in THBS m-RNA expression at 60 uM by RT-qPCR analysis
Procedure, shortened: (§1)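 Rat aortic VSMCs (male Sprague-Dawley, 10% FCS/DMEM) were treated with 60 μM compound for 6 h; n = 3. Total RNA was reverse-transcribed with random primers and quantified by SYBR Green qPCR. Data were normalized to nonstimulated controls.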

Rattus norvegicus [2] = organism: Rattus norvegicus; test: Inhibition of TEAD in rat VSMC assessed as reduction in CCN1 m-RNA expression at 60 uM by RT-qPCR analysis; procedure, shortened: as §1
Rattus norvegicus [3] = organism: Rattus norvegicus; test: Inhibition of TEAD in rat VSMC assessed as reduction in CTGF m-RNA expression at 60 uM by RT-qPCR analysis; procedure, shortened: as §1
[4] = target: T1, Transcriptional enhancer factor TEF-5 (Homo sapiens, UniProt Q99594); test: Inhibition of Gal4-fused TEAD3 (unknown origin) interaction with YAP expressed in human HeLa cells assessed as basal transcriptional activity level up to 100 uM after 6 hrs by nanoluciferase reporter gene assay; format: cell-based
HeLa [5] = test: Inhibition of Gal4 expression in human HeLa cells assessed as basal transcriptional activity level at 100 uM after 6 hrs by nanoluciferase reporter gene assay; format: functional, cell-based
[6] = target: T2, Transcriptional enhancer factor TEF-3 (Homo sapiens, UniProt Q15561); test: Inhibition of Gal4-fused TEAD4 (unknown origin) interaction with YAP expressed in human HeLa cells assessed as basal transcriptional activity level up to 100 uM after 6 hrs by nanoluciferase reporter gene assay; format: cell-based
VSMC [7] = test: Inhibition of 36B4 m-RNA expression in rat VSMC at 60 uM by RT-qPCR analysis; format: functional, cell-based; procedure, shortened: as §1
VSMC [8] = test: Inhibition of PGK1 m-RNA expression in rat VSMC at 60 uM by RT-qPCR analysis; format: functional, cell-based; procedure, shortened: as §1
MCF7 = test: Antiproliferative activity against human MCF7 assessed as reduction in EdU incorporation up to 40 uM after 24 hrs by Hoechst 33342 staining-based fluorescence assay; format: functional, cell-based
[9] = Inhibition of TEAD in rat VSMC assessed as reduction in CCN1 m-RNA expression incubated for 2 hrs followed by compound wash out and re-treatment for 4 hrs by NanoGlo assay
[10] = target: T3, Transcriptional enhancer factor TEF-1 (Homo sapiens, UniProt P28347); test: Binding affinity to TEAD1 (194 to 411 residues) (unknown origin) by ITC assay
Procedure, shortened: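 Isothermal titration calorimetry with purified recombinant TEAD1 (residues 194–411). The GST tag was removed by PreScission protease cleavage at 4 °C for 18 h, glutathione was removed by dialysis against PBS, and free GST was removed with glutathione resin.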

HeLa [11] = test: Inhibition of TEAD in human HeLa cells assessed as reduction in CCN1 m-RNA expression incubated for 2 hrs followed by compound wash out and re-treatment for 4 hrs by NanoGlo assay; format: cell-based
VSMC [12] = test: Inhibition of TBP m-RNA expression in rat VSMC at 60 uM by RT-qPCR analysis; format: functional, cell-based; procedure, shortened: as §1
[13] = target: T1, Transcriptional enhancer factor TEF-5; test: Inhibition of Gal4-fused TEAD3 (unknown origin) interaction with YAP expressed in human HeLa cells assessed as basal transcriptional activity level after 6 hrs by nanoluciferase reporter gene assay; format: cell-based
Rattus norvegicus [14] = organism: Rattus norvegicus; test: Inhibition of TEAD in rat VSMC assessed as reduction in MYOC m-RNA expression at 60 uM by RT-qPCR analysis; procedure, shortened: as §1
[15] = target: T3, Transcriptional enhancer factor TEF-1; test: Inhibition of Gal4-fused TEAD1 (unknown origin) interaction with YAP expressed in human HeLa cells assessed as basal transcriptional activity level up to 100 uM after 6 hrs by nanoluciferase reporter gene assay; format: cell-based
[16] = target: T3, Transcriptional enhancer factor TEF-1; test: Inhibition of Gal4-fused TEAD1 (unknown origin) interaction with YAP expressed in human HeLa cells assessed as basal transcriptional activity level after 6 hrs by nanoluciferase reporter gene assay; format: cell-based
HeLa [17] = test: Antiproliferative activity against human HeLa cells assessed as reduction in EdU incorporation after 24 hrs by Hoechst 33342 staining-based fluorescence assay; format: functional, cell-based
Procedure, shortened: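 Click-iT EdU assay. Cells were treated with compound for 24 h total, with 10 μM EdU present for the final labeling period. Cells were then fixed in 4% formaldehyde, stained for EdU and counterstained with Hoechst 33342 for 20 min. EdU-positive nuclei were counted in at least three fields per well; n = 4.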

[18] = target: Transcriptional enhancer factor TEF-4 (Homo sapiens, UniProt Q15562); test: Inhibition of Gal4-fused TEAD2 (unknown origin) interaction with YAP expressed in human HeLa cells assessed as basal transcriptional activity level up to 100 uM after 6 hrs by nanoluciferase reporter gene assay; format: cell-based
[19] = Inhibition of TEAD (unknown origin) expressed in human HeLa cells after 6 hrs by nanoluciferase reporter gene assay; format: cell-based
Procedure, shortened: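 HeLa cells stably transduced with a lentiviral 8×TEAD-element secreted nanoluciferase reporter were seeded at 2 × 10^4 cells/well and grown 48 h. They were washed and treated with compound for 2 h, washed again and re-treated for 4 h. Secreted nanoluciferase in the conditioned medium was assayed with NanoGlo; n = 3.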

[20] = target: T2, Transcriptional enhancer factor TEF-3; test: Inhibition of Gal4-fused TEAD4 (unknown origin) interaction with YAP expressed in human HeLa cells assessed as basal transcriptional activity level after 6 hrs by nanoluciferase reporter gene assay; format: cell-based
Rattus norvegicus [21] = organism: Rattus norvegicus; test: Inhibition of TEAD in rat VSMC assessed as reduction in CCN1 protein expression up to 60 uM by Western blot analysis
Procedure, shortened: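 VSMCs were treated with compound over a concentration range for 16 h; n = 4. CCN1 protein in total cell lysates was measured by Western blot with GAPDH probed alongside.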

[22] = Inhibition of TEAD in rat VSMC assessed as reduction in CTGF m-RNA expression incubated for 2 hrs followed by compound wash out and re-treatment for 4 hrs by NanoGlo assay
HeLa [23] = test: Cytotoxicity against human HeLa cells assessed as reduction in cell viability by measuring ethidium homodimer-1 uptake at 20 uM preincubated for 10 mins followed by ethidium homodimer-1 addition measured after 10 mins by fluorescence assay; format: cell-based
Procedure, shortened: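 Live/dead cell viability assay in HeLa cells. Maximum death was set by treating cells 10 min with 0.1% Triton-X, then 10 min with 0.4 μM ethidium homodimer-1. Fluorescence was read on a plate reader.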

T3 sequence (P28347 whole entry, the tested form may be a part): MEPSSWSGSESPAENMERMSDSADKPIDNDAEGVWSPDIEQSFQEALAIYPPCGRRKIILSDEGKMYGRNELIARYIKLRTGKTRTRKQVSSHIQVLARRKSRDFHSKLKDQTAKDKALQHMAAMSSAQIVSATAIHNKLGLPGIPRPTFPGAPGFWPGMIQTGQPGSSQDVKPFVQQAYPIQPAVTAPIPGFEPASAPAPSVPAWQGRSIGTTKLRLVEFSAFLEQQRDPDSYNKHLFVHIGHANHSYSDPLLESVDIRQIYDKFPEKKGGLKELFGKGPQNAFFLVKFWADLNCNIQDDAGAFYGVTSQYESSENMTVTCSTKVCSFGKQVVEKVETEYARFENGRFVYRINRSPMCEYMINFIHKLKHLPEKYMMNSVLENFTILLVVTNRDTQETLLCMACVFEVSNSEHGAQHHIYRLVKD
T1 sequence (Q99594 whole entry, the tested form may be a part): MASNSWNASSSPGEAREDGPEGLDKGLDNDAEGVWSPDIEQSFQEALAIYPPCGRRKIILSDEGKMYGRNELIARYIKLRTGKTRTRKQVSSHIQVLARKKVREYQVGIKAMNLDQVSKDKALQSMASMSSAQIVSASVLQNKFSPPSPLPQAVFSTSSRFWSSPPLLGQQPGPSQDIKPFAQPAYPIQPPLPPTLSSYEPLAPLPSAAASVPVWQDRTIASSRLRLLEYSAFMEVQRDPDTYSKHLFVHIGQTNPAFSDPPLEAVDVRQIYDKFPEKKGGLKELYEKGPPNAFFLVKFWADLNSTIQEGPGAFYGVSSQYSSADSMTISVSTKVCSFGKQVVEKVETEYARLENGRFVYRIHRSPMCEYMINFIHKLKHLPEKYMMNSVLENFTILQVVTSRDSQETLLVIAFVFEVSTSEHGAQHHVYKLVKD
T2 sequence (Q15561 whole entry, the tested form may be a part): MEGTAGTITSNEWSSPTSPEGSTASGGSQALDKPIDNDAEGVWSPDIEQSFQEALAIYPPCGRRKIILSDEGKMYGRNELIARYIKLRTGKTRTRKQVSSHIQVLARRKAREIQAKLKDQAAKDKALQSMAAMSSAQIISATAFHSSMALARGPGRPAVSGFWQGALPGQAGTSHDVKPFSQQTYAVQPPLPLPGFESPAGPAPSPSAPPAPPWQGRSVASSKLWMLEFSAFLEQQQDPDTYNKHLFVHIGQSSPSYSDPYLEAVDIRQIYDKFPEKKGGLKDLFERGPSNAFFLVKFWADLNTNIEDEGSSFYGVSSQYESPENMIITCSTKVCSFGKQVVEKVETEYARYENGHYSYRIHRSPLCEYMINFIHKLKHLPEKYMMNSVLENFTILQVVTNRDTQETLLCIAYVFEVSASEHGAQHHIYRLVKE
Transcriptional enhancer factor TEF-4, sequence (Q15562 whole entry, the tested form may be a part): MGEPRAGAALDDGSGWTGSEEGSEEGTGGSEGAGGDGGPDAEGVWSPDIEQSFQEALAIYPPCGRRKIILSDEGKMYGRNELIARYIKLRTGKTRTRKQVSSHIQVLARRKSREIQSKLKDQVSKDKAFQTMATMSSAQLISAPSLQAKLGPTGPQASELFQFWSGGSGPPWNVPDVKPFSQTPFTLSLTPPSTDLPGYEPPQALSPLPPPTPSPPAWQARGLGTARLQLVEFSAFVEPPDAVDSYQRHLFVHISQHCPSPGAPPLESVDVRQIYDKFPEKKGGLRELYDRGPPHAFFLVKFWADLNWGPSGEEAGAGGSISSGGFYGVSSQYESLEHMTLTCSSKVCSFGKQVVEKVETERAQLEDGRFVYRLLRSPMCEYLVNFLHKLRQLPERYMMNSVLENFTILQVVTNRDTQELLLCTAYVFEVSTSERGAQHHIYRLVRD

Cc1ccc2c(c1)c1c3n2CCNC3CCC1 (centres undefined) [PIRLINDOLE]
inhibition (Rattus norvegicus [1]): Active | inhibition (Rattus norvegicus [2]): Active | inhibition (Rattus norvegicus [3]): Active | inhibition [4]: Active | inhibition (HeLa [5]): inactive | inhibition [6]: Active | inhibition (VSMC [7]): inactive | inhibition (VSMC [8]): inactive | Activity (MCF7): inactive | EC50 [9]: 48 µM | Kd [10]: 12 µM | inhibition (HeLa [11]): Dose-dependent effect | inhibition (VSMC [12]): inactive | IC50 [13]: 44 µM | inhibition (Rattus norvegicus [14]): Active | inhibition [15]: Active | IC50 [16]: 40 µM | Activity (HeLa [17]): Dose-dependent effect | inhibition [18]: Active | IC50 [19]: 70 µM | IC50 [20]: 36 µM | inhibition (Rattus norvegicus [21]): Active | EC50 [22]: 58 µM | Activity (HeLa [23]): Non-Toxic
